Results on 22 molecules are retold here after ChEMBL document CHEMBL1759999, “Exploration of (S)-3-aminopyrrolidine as a potentially interesting scaffold for discovery of novel Abl and PI3K dual inhibitors” (Eur J Med Chem, 2011).

Activity calls are given as the source filed them. The calls are words filed in the database; no cut-off is given here.

Experiment [1] relates to K562. In words: Induction of apoptosis in human K562 cells at 5 uM after 24 hrs by annexin V-FITC/propidium iodide staining by flow cytometry. Type of experiment: functional, cell-based. An outline of the steps: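 K562 cells were treated for 24 h, then untreated and treated cells were collected by centrifugation and washed twice with ice-cold PBS. Phosphatidylserine surface exposure was measured by Annexin V-FITC binding, with PI staining for membrane integrity. Read-out was flow cytometry.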
For orientation: In flow cytometry, cells or beads pass a laser one at a time.

In experiment [2] the test system is K562. Briefly: Cytotoxicity against human K562 cells after 48 hrs by MTT assay. The note with it: K562, 48 h. Type of experiment: functional, cell-based. In short, it runs like this: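 K562 cells grown in DMEM with 10% FBS plus penicillin and streptomycin, humidified air, 37 °C, 5% CO2. Cells seeded in 96-well plates and exposed to compounds at varying concentrations for 48 h. Viability read by MTT. IC50 derived from inhibition rates at each concentration. Values are means of three experiments.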
(Tetrazolium assays rely on reduction of a dye to a coloured formazan, in cell work by metabolically active cells.)

Experiment [3] addresses Phosphatidylinositol 4,5-bisphosphate 3-kinase catalytic subunit alpha isoform (Homo sapiens) (UniProt P42336). In words: Inhibition of PI3Kalpha at 20 uM after 1 hr by luminescence assay. An outline of the steps: (§1)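 Kinase incubated with substrate, test compound and ATP in a final buffer of 25 mM HEPES. Controls were staurosporine for Abl and PI103 for PI3K.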
Experiment [4] concerns the target Tyrosine-protein kinase ABL2 (Homo sapiens) (UniProt P42684). In words: Inhibition of Abl2 at 20 uM after 1 hr by luminescence assay. An outline of the steps:
as §1

Phosphatidylinositol 4,5-bisphosphate 3-kinase catalytic subunit alpha isoform (Homo sapiens), sequence (P42336 whole entry, canonical isoform): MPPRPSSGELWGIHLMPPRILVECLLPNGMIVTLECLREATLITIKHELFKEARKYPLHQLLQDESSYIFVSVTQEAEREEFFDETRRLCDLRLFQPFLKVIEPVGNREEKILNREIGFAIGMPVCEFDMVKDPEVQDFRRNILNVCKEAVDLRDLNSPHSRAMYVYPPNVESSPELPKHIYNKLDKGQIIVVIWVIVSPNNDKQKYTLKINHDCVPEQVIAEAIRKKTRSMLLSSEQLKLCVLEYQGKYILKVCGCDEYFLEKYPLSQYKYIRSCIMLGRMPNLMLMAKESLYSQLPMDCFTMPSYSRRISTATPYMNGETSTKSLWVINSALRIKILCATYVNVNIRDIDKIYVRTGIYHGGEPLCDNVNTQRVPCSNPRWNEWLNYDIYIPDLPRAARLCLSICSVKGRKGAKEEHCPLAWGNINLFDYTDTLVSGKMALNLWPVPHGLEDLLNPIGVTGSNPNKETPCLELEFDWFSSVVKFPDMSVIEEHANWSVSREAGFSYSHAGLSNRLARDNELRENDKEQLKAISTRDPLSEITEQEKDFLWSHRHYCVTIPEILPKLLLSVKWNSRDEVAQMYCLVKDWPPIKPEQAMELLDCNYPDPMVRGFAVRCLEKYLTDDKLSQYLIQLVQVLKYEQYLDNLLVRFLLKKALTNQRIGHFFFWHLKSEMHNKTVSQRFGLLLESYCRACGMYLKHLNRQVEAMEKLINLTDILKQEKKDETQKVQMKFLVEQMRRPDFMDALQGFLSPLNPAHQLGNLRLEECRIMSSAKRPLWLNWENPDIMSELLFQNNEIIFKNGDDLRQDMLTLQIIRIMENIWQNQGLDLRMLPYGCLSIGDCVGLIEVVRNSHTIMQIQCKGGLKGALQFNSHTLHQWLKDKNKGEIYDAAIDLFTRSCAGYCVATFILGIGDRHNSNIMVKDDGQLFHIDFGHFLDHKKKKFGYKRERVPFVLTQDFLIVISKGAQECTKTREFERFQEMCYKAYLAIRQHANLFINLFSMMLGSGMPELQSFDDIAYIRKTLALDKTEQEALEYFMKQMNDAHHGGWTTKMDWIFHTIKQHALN
Tyrosine-protein kinase ABL2 (Homo sapiens), sequence (P42684 whole entry): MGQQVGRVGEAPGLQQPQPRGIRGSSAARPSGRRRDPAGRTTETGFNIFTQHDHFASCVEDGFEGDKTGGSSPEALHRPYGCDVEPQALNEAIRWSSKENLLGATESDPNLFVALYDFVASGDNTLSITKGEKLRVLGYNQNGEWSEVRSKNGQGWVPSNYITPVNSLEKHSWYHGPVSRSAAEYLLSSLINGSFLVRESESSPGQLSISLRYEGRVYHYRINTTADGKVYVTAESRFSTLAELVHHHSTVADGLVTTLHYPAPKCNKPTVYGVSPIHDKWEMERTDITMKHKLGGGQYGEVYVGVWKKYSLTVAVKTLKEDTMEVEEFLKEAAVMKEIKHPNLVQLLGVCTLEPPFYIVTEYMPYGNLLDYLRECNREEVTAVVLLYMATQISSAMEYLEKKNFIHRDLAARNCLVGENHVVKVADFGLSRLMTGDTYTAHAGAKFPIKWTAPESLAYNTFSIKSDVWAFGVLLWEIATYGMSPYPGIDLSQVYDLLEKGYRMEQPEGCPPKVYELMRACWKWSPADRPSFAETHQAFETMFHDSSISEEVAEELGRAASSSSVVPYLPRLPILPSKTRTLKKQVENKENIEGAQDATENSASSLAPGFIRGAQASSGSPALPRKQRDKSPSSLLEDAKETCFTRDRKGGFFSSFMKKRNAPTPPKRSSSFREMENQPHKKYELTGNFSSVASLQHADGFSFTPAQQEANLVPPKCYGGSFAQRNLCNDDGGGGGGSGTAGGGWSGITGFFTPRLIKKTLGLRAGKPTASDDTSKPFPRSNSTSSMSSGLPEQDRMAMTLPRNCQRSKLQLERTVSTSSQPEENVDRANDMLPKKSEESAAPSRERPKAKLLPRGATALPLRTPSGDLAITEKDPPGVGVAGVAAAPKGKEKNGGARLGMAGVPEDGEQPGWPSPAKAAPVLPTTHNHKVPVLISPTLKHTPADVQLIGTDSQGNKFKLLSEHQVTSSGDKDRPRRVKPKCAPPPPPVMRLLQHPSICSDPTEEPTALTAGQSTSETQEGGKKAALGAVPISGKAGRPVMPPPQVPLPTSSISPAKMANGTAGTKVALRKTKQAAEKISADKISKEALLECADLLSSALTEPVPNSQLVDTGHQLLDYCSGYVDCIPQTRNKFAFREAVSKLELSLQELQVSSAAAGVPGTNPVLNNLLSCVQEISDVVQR

In general, IC50 refers to the concentration that gives 50% inhibition. High values mean weaker potency in that assay, low ones greater potency in that assay. As usually defined, the inhibition is the change of the read-out against control, counted positive when it falls. Read a high inhibition as strong suppression. Turning to `O=C(CN[C@H]1CCN(S(=O)(=O)Cc2ccccc2)C1)N1CCN(Cc2ccc(Cl)cc2Cl)CC1`, the result with K562 [1] was inactive. In the experiment on K562 [2], the IC50 came to 4.3 µM. Besides, the inhibition in experiment [3] is 16.4%; in experiment [4], 4.92%.

In turn, `O=C(CN[C@H]1CCN(S(=O)(=O)Cc2ccccc2)C1)N1CCN(Cc2c(F)cccc2Cl)CC1` yielded an IC50 with K562 [2] of 65.8 µM. Still for that read-out and setting: to `COc1cc(CN2CCN(C(=O)CN[C@H]3CCN(S(=O)(=O)Cc4ccccc4)C3)CC2)cc(OC)c1` belongs 33.8 µM. Regarding `Oc1cccc(-c2nc(N3CCOCC3)c3oc4ncccc4c3n2)c1`, the inhibition in experiment [3] is 98.1%. `COc1ccc(CN2CCN(C(=O)CN[C@H]3CCN(S(=O)(=O)Cc4ccccc4)C3)CC2)cc1` gave an IC50 in the experiment with K562 [2] of 50.9 µM.

Consider `O=C(CN[C@H]1CCN(S(=O)(=O)Cc2ccccc2)C1)N1CCN(Cc2ccccc2F)CC1`, for which, in the experiment with K562 [2], the IC50 was 12.6 µM. Same read-out and setting: to `Cc1ccc(CN2CCN(C(=O)CN[C@H]3CCN(S(=O)(=O)Cc4ccccc4)C3)CC2)cc1` belongs 8.2 µM. On the same count and under the same terms, to `O=C(CN[C@H]1CCN(S(=O)(=O)Cc2ccccc2)C1)N1CCN(Cc2ccc(Cl)cc2)CC1` belongs 9.2 µM. On to `O=C(CN[C@H]1CCN(S(=O)(=O)Cc2ccccc2)C1)N1CCN(Cc2cccc(C(F)(F)F)c2)CC1`, for which the result with K562 [1] was inactive. The molecule further registered an IC50 in the experiment on K562 [2] of 3.6 µM. For the same molecule, the inhibition in experiment [3] came out at 12.1%; in experiment [4] it was 4.49%.

`O=C(CN[C@H]1CCN(S(=O)(=O)Cc2ccccc2)C1)N1CCN(Cc2ccccc2)CC1` returned an IC50 in the experiment on K562 [2] of 9.5 µM. Still for that read-out and setting: to `O=C(CN[C@H]1CCN(S(=O)(=O)Cc2ccccc2)C1)N1CCN(Cc2cccc(F)c2)CC1` belongs 13.2 µM.

Turning to `O=C(CN[C@H]1CCN(S(=O)(=O)Cc2ccccc2)C1)N1CCN(Cc2ccc(F)cc2)CC1`, in the experiment on K562 [2], the IC50 was determined as 14.3 µM.

The molecule `O=C(CN[C@H]1CCN(S(=O)(=O)Cc2ccccc2)C1)N1CCN(Cc2ccccc2Cl)CC1` registered an IC50 in the experiment on K562 [2] of 9 µM.

Turning to `O=C(CN[C@H]1CCN(S(=O)(=O)Cc2ccccc2)C1)N1CCN(Cc2c(Cl)cccc2Cl)CC1`, the IC50 with K562 [2] is 28.4 µM. Molecule `Cc1ccccc1CN1CCN(C(=O)CN[C@H]2CCN(S(=O)(=O)Cc3ccccc3)C2)CC1` gave an IC50 in the experiment on K562 [2] of 10.2 µM. Same read-out and setting: to `COc1cc(CN2CCN(C(=O)CN[C@H]3CCN(S(=O)(=O)Cc4ccccc4)C3)CC2)cc(OC)c1OC` belongs 93 µM. `Cc1cc(C)c(CN2CCN(C(=O)CN[C@H]3CCN(S(=O)(=O)Cc4ccccc4)C3)CC2)c(C)c1`: in the experiment with K562 [1], the result was inactive. Besides, the IC50 in the experiment with K562 [2] came out at 3.3 µM. In addition, the values for the inhibition in experiment [3] and in experiment [4] were 13.5% and 1.39%, respectively. In the case of `O=C(CN[C@H]1CCN(S(=O)(=O)Cc2ccccc2)C1)N1CCN(Cc2cccc(Cl)c2)CC1`, the midpoint of inhibition in the experiment with K562 [2], the IC50, lay at 8.6 µM.

`Cc1ccc(NC(=O)c2ccc(CN3CCN(C)CC3)cc2)cc1Nc1nccc(-c2cccnc2)n1` [IMATINIB] gave an IC50 in the experiment on K562 [2] of 0.58 µM. The same measure, in the same setting: to `Cc1cccc(CN2CCN(C(=O)CN[C@H]3CCN(S(=O)(=O)Cc4ccccc4)C3)CC2)c1` belongs 11.3 µM. On the same count and under the same terms, to `COc1cccc(CN2CCN(C(=O)CN[C@H]3CCN(S(=O)(=O)Cc4ccccc4)C3)CC2)c1` belongs 60.8 µM.

Molecule `CN[C@@H]1C[C@H]2O[C@@](C)([C@@H]1OC)n1c3ccccc3c3c4c(c5c6ccccc6n2c5c31)C(=O)NC4` came in with an inhibition in experiment [4] of 90.2%.
